A selection: hits, their analogues and other compounds. The true share with any hit is near 11%.
M1 ag = M1 muscarinic receptor agonism. actives 3% (n = 64,000). B-score at 10 µM. CHO-M1 cells, Fluo-4 calcium fluorescence, agonist mode; active compounds read high;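 active means fluorescence rise, raw or as B-score row- and column-corrected plate score, outside the 99.7% band of its plate's samples, either direction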
S1P1 ag-PAM = S1P1 (human) agonism or agonism potentiation; P21453; S1P1 CRE-bla cells, forskolin, beta-lactamase FRET, potentiator mode; S1P1 agonist co-added at EC20, 2 nM; 100% = saturating reference agonist, 0% = basal; activation, % at 9.5 µM; actives 0.57% (n = 56,000); AID 449;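 active means activation above a cutoff set at the mean activation of all tested compounds plus 3 SD, cut at about 54% in these data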;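 further: forskolin at 4 µM as EC80 and the EC20 agonist is SEW2871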
D1 mod = D1 dopamine receptor (human) allosteric modulation; P21728; HEK293 D1, CRE-luciferase, dopamine EC30 potentiation; actives deviate in either direction; B-score at 10 µM; actives 5.9% (n = 58,000);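 active means luminescence count or its row- and column-corrected plate score outside the 99.7% band of the plate's sample wells, on either side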
M1 antag = antagonists of rat M1 muscarinic receptor; P08482; CHO-M1 cells, Fluo-4 calcium, ACh EC80 antagonist mode; active compounds read low; B-score at 10 µM; actives 3.4% (n = 64,000);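 active means calcium fluorescence response, raw or row-and-column corrected B-score, differing from the plate sample mean either way at a set confidence level, mostly lower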
S1P3 ag = activates the human S1P3 receptor. activation, % at 4.5 µM. Q99500. S1P3 NFAT-BLA reporter cells, agonism, FRET ratio; relative to 1 µM S1P, basal subtracted. AID 373. actives 0.1% (n = 60,000);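 active means activation above the screen-wide mean plus 3 SD, cut at about 4.5% in these data, passing the limit was not always enough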
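Assay system: CHO cells stably expressing human S1P3, Gα16 and NFAT-β-lactamase reporter. Timing: overnight plating, 4 h compound 37 °C, 2 h substrate RT. Signal: β-lactamase FRET emission ratio 460/535 nm. Measure: percent activation versus median 1 µM S1P response, basal-subtracted, per plate. Repeats: primary screen single test, confirmation screen in triplicate.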
M1 agonist conf = rat M1 muscarinic agonism, confirmation. shares compounds with M1 ag. CHO-M1 cells, Fluo-4 calcium fluorescence, agonist mode; actives lie on both sides. fluorescence change (max-min) at 10 µM. actives 19% (n = 1,700);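 active means fluorescence change differs from the solvent-only DMSO control mean at a set confidence level in both duplicate runs; inconclusive means differs from solvent-only control mean in just one of two runs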;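 further: an EC20 dose of acetylcholine follows compound addition during the same imaging run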
M4 ag counter = rat M4 muscarinic agonism, M1 counter-screen; CHO M4/Gqi5 cells, Fluo-4 calcium fluorescence, agonist mode; actives lie on both sides; shares compounds with M1 ag; actives 9% (n = 1,700); fluorescence change (max-min) at 10 µM;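 active means fluorescence change differing from the plate's solvent-only control wells at 99.7% confidence in both duplicates, whether higher or lower; inconclusive means differs from solvent controls in only one of two duplicates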
Target sequence (P08485 whole entry, looked up): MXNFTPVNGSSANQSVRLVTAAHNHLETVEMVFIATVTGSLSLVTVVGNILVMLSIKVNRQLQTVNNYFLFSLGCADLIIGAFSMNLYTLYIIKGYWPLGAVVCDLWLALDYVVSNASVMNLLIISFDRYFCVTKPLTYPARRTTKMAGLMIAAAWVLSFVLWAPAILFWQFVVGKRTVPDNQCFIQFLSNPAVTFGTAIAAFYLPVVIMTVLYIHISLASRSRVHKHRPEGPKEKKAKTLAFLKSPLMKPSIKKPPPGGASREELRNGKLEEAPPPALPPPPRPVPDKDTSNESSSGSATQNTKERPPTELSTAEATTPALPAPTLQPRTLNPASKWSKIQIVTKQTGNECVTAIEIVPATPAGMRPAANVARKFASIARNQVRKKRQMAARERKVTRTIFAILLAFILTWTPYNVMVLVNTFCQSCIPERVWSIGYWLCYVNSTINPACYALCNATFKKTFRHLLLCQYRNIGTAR
A number is an active result.

For Cc1ccccc1N1C(=O)c2cccc3c(N(C)CCO)ccc(c23)C1=O the results were M1 ag 91, S1P1 ag-PAM inactive, D1 mod inactive, M1 antag inactive, S1P3 ag inactive, M1 agonist conf 868 and M4 ag counter 912.
CC(=O)n1c2ccccc2c2c(C#N)c(N3CCCCC3)sc21 was read as M1 ag inactive, S1P1 ag-PAM inactive, D1 mod inactive, M1 antag inactive and S1P3 ag inactive.
For N#CC1=C(N)SC(N)=C(C#N)C1CCC1CCCCC1 the results were M1 ag 6.31, S1P1 ag-PAM inactive, D1 mod inactive, M1 antag inactive, S1P3 ag inactive, M1 agonist conf inactive and M4 ag counter inactive.
Screening CCOC(=O)N1CCN(C(=O)c2ccc3nc(SCc4ccc(F)cc4)n(C)c3c2)CC1 returned M1 ag 4, S1P1 ag-PAM inactive, M1 antag -2.8, S1P3 ag inactive, M1 agonist conf inconclusive and M4 ag counter inactive.
O=C1CC(O)(C(F)(F)F)Oc2c1ccc1ccccc21 (stereo not given) was read as M1 ag inactive, S1P1 ag-PAM inactive, D1 mod inactive, M1 antag inactive and S1P3 ag inactive.
Screening COc1ccc(-c2cc(C(=O)N3CCOCC3)c3cc(C)ccc3n2)cc1 returned M1 ag 4.1, D1 mod inactive, M1 antag inactive, S1P3 ag inactive, M1 agonist conf inactive and M4 ag counter inactive.
For COc1ccccc1CNC(=O)c1cc2c(=O)n(C)c3ccccc3c2n1C the results were M1 ag inactive, S1P1 ag-PAM inactive, D1 mod inactive, M1 antag inactive and S1P3 ag inactive.
For CC1(C)CC(=O)C2=C(C1)OC(N)=C(C#N)C21CCN(Cc2ccccc2)CC1 the results were M1 ag 6.9, D1 mod inactive, M1 antag inactive, M1 agonist conf inactive and M4 ag counter inactive.
`CCCC(=O)N1CCN(c2ccc(NC(=O)c3cc4ccccc4o3)cc2Cl)CC1` gave M1 ag 6.9, S1P1 ag-PAM 66, D1 mod inactive, M1 antag inactive, S1P3 ag inactive, M1 agonist conf inactive and M4 ag counter inactive.
Screening O=C(CSCc1ccccc1)Nc1nccs1 returned M1 ag inactive, S1P1 ag-PAM inactive, D1 mod inactive, M1 antag inactive and S1P3 ag inactive.
Screening Cc1c(Cc2ccccc2)sc(N)c1C(N)=O returned M1 ag 8.76, S1P1 ag-PAM inactive, D1 mod inactive, M1 antag inactive, S1P3 ag inactive, M1 agonist conf inactive and M4 ag counter inactive.
Cc1cccc(N2CCN(C(=O)Cn3sc4nc(C)cc(C)c4c3=O)CC2C)c1 (stereo not given) was read as M1 ag 5.3, S1P1 ag-PAM inactive, D1 mod inactive, M1 antag inactive, S1P3 ag inactive, M1 agonist conf -24 and M4 ag counter -67.
For Cc1ccc2nc(-c3ccccn3)cc(C(=O)N3CCN(c4ncccn4)CC3)c2c1 the results were M1 ag 3.6, S1P1 ag-PAM inactive, D1 mod inactive, M1 antag inactive, S1P3 ag inactive, M1 agonist conf inactive and M4 ag counter inactive.
CCN(CC)S(=O)(=O)c1cccc(-c2nnc(SCCOc3ccccc3C)o2)c1 was read as M1 ag 5.56, S1P1 ag-PAM inactive, M1 antag inactive, S1P3 ag inactive, M1 agonist conf inactive and M4 ag counter inconclusive.
Screening CC1=C(C(=O)OC(C)C)C(c2ccc(Br)s2)NC(=O)N1C (stereo not given) returned M1 ag inactive, S1P1 ag-PAM inactive, D1 mod inactive, M1 antag inactive and S1P3 ag inactive.
CCOc1ccc(N=CC2=C(O)CC(C)(C)CC2=O)cc1 was read as M1 ag inactive, S1P1 ag-PAM inactive, D1 mod inactive, M1 antag inactive and S1P3 ag inactive.
For Cc1ccc(C2C3=C(CCCC3=O)Nc3nc(SCC(=O)NCc4ccco4)[nH]c(=O)c32)cc1 (stereo not given) the results were M1 ag inactive, S1P1 ag-PAM inactive, D1 mod inactive, M1 antag inactive and S1P3 ag inactive.
`CCCN1Cc2cccc(C(=O)N3CCN(c4cc(Cl)ccc4C)CC3)c2C1=O` gave M1 ag 2.31, S1P1 ag-PAM inactive, D1 mod inactive, M1 antag inactive, S1P3 ag inactive, M1 agonist conf inconclusive and M4 ag counter inactive.
Cn1c(=O)c2c(-c3ccccc3)n3c4ccccc4ncc3c2n(C)c1=O was read as M1 ag inactive, D1 mod inactive, M1 antag inactive and S1P3 ag inactive.
COc1ccc(-c2noc(CCC(=O)NCCN3CCN(c4ccccc4F)CC3)n2)cc1 was read as M1 ag 5.02, D1 mod -2.8, M1 antag inactive, M1 agonist conf inactive and M4 ag counter inactive.
For COc1ccc(CCNc2ncnc3c2oc2ccccc23)cc1OC the results were M1 ag 7.1, S1P1 ag-PAM 116, D1 mod inactive, M1 antag -4.1, S1P3 ag inactive, M1 agonist conf inactive and M4 ag counter inactive.
For Cc1csc(NC(=O)c2sc3nc(-c4cccs4)ccc3c2N)n1 the results were M1 ag 54, D1 mod -2.8, M1 antag inactive, S1P3 ag inactive, M1 agonist conf inconclusive and M4 ag counter inconclusive.
`COc1ccc(N(C(=O)Cn2nnc3ccccc32)C(C(=O)NCc2ccco2)c2cccnc2)cc1` (stereo not given) gave M1 ag inactive, S1P1 ag-PAM inactive, D1 mod inactive, M1 antag inactive and S1P3 ag inactive.
COC(=O)c1oc2ccc(Br)cc2c1NC(=O)CCN1CCOCC1 was read as M1 ag inactive, S1P1 ag-PAM inactive, D1 mod inactive, M1 antag inactive and S1P3 ag inactive.
CCCCCn1c(CN2CCN(c3cccc(Cl)c3)CC2)nc2c1c(=O)n(C)c(=O)n2C was read as M1 ag inactive, S1P1 ag-PAM inactive, D1 mod inactive, M1 antag inactive and S1P3 ag inactive.
`c1ccc(CCn2nnnc2C(c2cccs2)N2CCOCC2)cc1` (stereo not given) gave M1 ag inactive, S1P1 ag-PAM inactive, D1 mod inactive, M1 antag inactive and S1P3 ag inactive.
For COc1ccc(CCC(=O)N2CCc3ccccc32)cc1 the results were M1 ag inactive, S1P1 ag-PAM inactive, D1 mod inactive, M1 antag inactive and S1P3 ag inactive.
For CC(=O)c1c(C)[nH]c(C(=O)OCC(=O)Nc2cc(C(F)(F)F)ccc2N2CCOCC2)c1C the results were M1 ag inactive, S1P1 ag-PAM inactive, D1 mod inactive, M1 antag inactive and S1P3 ag inactive.
Screening CC1CCN(Cc2nc3c(c(=O)n(C)c(=O)n3C)n2Cc2c(F)cccc2Cl)CC1 returned M1 ag inactive, S1P1 ag-PAM inactive, D1 mod inactive, M1 antag inactive and S1P3 ag inactive.
`O=C(C1CCCN(S(=O)(=O)c2cccc3cccnc23)C1)N1CCc2ccccc21` (stereo not given) gave M1 ag 3.13, S1P1 ag-PAM inactive, D1 mod inactive, M1 antag inactive, S1P3 ag inactive, M1 agonist conf inconclusive and M4 ag counter inactive.

From PubChem
